Results: PMC7330163 (Pharmacology Research & Perspectives, 2020)

How the values were obtained:
CYP3A4 [1] = settings: clinical trials, man, 10 mg; cited from earlier work
Cyp2c11 = experiment: Taqman mRNA upregulation in rat liver, 8-day mechanistic follow-up study; assay type: in vivo, Sprague-Dawley rat; settings: male rats, 8-day follow-up study, relative to vehicle control
Summary of the method: (§1)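 Male Sprague-Dawley rats (n = 4) were given 0, 5, 15 or 50 mg/kg daily for 8 days as a suspension in modified gelatine. Liver transcripts were normalised to 18S and to vehicle-treated rats by the ΔΔCT method; fold = 2−ΔΔCT.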

Cyp2c6 [2] = experiment: as above; assay type: in vivo, Sprague-Dawley rat; settings: male rats, 8-day follow-up study, relative to vehicle control
Summary of the method: as §1

total P450 = experiment: Total P450 concentration in liver microsomes of the 4-week rat toxicity study; assay type: in vivo, Sprague-Dawley rat; settings: 4 weeks
Summary of the method: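 Microsomes were made from pooled liver (1.5–2 g per dose group) of 4-week toxicity studies, including vehicle controls. Tissue homogenised in ice-cold 50 mmol/L Tris-HCl pH 7.4 with 250 mmol/L sucrose, spun at 9000 g then 100 000 g (4°C), and the pellet washed in 100 mmol/L pyrophosphate pH 7.25 with 1 mmol/L EDTA. Total P450 by carbon monoxide spectrophotometric assay.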

CYP1A2 = experiment: Induction of P450 mRNA in human hepatocytes; assay type: cell-based; settings: up to 10 µmol/L
Summary of the method: (§2)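 Three human hepatocyte batches were cultured as monolayers and treated for 48–89 h with test compound, diluted 1000-fold from DMSO stock, or vehicle. Medium with fresh drug renewed every 24 h; rifampicin and omeprazole served as positive controls. CYP mRNA then measured.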

[3] = Single-dose intravenous pharmacokinetics in rat; assay type: in vivo, Sprague-Dawley rat; settings: for AUC / Vd / clearance / half-life: Sprague-Dawley, plasma, iv
Cyp3a2 = experiment: Taqman mRNA upregulation in rat liver, 8-day mechanistic follow-up study; assay type: in vivo, Sprague-Dawley rat; settings: male rats, 8-day follow-up study, relative to vehicle control
Summary of the method: as §1

CYP2C9 = experiment: Induction of P450 mRNA in human hepatocytes; assay type: cell-based; settings: up to 10 µmol/L
Summary of the method: as §2

[4] = Toxicokinetics of the 4-week toxicity study in dog; assay type: in vivo, Beagle dog; settings: for AUC0‐24 h (day 8/28): day 28
Cyp2c6 [5] = experiment: Taqman mRNA upregulation in rat liver, 4-week toxicity study; assay type: in vivo, Sprague-Dawley rat; settings: 4-week study
Summary of the method: (§3)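 Livers came from satellite-group rats of both sexes (n = 5–6) in the 4-week study, dosed once daily at 0, 50, 150, 450 or 1500 mg/kg in modified gelatine. Transcripts quantified by comparative Ct, normalised to 18S and to vehicle-treated controls; fold change = 2−ΔΔCT.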

CYP3A4 [6] = experiment: Induction of P450 enzyme activity in human hepatocytes; assay type: cell-based; settings: up to 10 µmol/L
Summary of the method: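 Three batches of human hepatocyte monolayers were exposed for 48–89 h to test compound (DMSO stock diluted 1000-fold), with medium and fresh drug or vehicle renewed every 24 h; rifampicin and omeprazole as positive controls. Cells then washed with MEM, held 10 min at 37°C, and incubated with 200 µmol/L nifedipine for 2 h at 37°C, 5% CO2, as CYP3A4 activity marker.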

[7] = Single-dose oral pharmacokinetics in rat; assay type: in vivo; settings: Sprague-Dawley, plasma
CYP3A4 [8] = experiment: Induction of P450 mRNA in human hepatocytes; assay type: cell-based; settings: 10 µmol/L
Summary of the method: as §2

Cyp2c12 = experiment: Taqman mRNA upregulation in rat liver; assay type: in vivo, Sprague-Dawley rat; settings: either sex
Cyp3a1 = experiment: Taqman mRNA upregulation in rat liver, 4-week toxicity study; assay type: in vivo, Sprague-Dawley rat
Summary of the method: as §3

CCCNS(=O)(=O)Nc1ncnc(OCCOc2ncc(Br)cn2)c1-c1ccc(Br)cc1 [macitentan]
effect on the pharmacokinetics of the sensitive CYP3A4 substrate sildenafil (CYP3A4 [1]): neither changed the pharmacokinetics | Upregulation of Cyp2c11 mRNA (Cyp2c11; 5 mg/kg daily): 1.55 ± 0.22 | Upregulation of Cyp2c11 mRNA (Cyp2c11; 15 mg/kg daily): 1.65 ± 1.35 | Upregulation of Cyp2c11 mRNA (Cyp2c11; 50 mg/kg daily): 2.50 ± 0.85 | Upregulation of Cyp2c6 mRNA (Cyp2c6 [2]; 5 mg/kg daily): 1.92 ± 0.45 | Upregulation of Cyp2c6 mRNA (Cyp2c6 [2]; 15 mg/kg daily): 1.55 ± 1.21 | Upregulation of Cyp2c6 mRNA (Cyp2c6 [2]; 50 mg/kg daily): 3.08 ± 2.45 | P450 (total, liver microsomes) (total P450; female rats, macitentan 50 mg/kg daily): 1.05 nmol/mg | P450 (total, liver microsomes) (total P450; female rats, macitentan 150 mg/kg daily): 1.15 nmol/mg | P450 (total, liver microsomes) (total P450; female rats, macitentan 450 mg/kg daily): 1.18 nmol/mg | P450 (total, liver microsomes) (total P450; female rats, macitentan 1500 mg/kg daily): 0.90 nmol/mg | P450 (total, liver microsomes) (total P450; male rats, macitentan 50 mg/kg daily): 1.35 nmol/mg | P450 (total, liver microsomes) (total P450; male rats, macitentan 150 mg/kg daily): 1.41 nmol/mg | P450 (total, liver microsomes) (total P450; male rats, macitentan 450 mg/kg daily): 1.33 nmol/mg | P450 (total, liver microsomes) (total P450; male rats, macitentan 1500 mg/kg daily): 1.45 nmol/mg | change in CYP1A2 mRNA expression (CYP1A2): No change | T 1/2 ([3]; F, 0.3 mg/kg single iv, geometric mean (range)): 8.9 (6.6‐12) h | AUC ([3]; female, 0.3 mg/kg): 2990 ng·h/mL | Vd ([3]; female, 0.3 mg/kg): 1.4 L/kg | clearance ([3]; female, 0.3 mg/kg): 2 mL/min/kg | half-life ([3]; female, 0.3 mg/kg): 8.9 h | AUC ([3]; male, 0.1 mg/kg): 270 ng·h/mL | Vd ([3]; male, 0.1 mg/kg): 1.6 L/kg | clearance ([3]; male, 0.1 mg/kg): 6.5 mL/min/kg | half-life ([3]; male, 0.1 mg/kg): 3.8 h | AUC ([3]; male, 0.3 mg/kg): 610 ng·h/mL | Vd ([3]; male, 0.3 mg/kg): 1.2 L/kg | clearance ([3]; male, 0.3 mg/kg): 8.2 mL/min/kg | half-life ([3]; male, 0.3 mg/kg): 1.9 h | CL in female rats as percent of the value in male animals ([3]; single iv): 25% | Upregulation of Cyp3a2 mRNA (Cyp3a2; 5 mg/kg daily): 1.46 ± 0.18 | Upregulation of Cyp3a2 mRNA (Cyp3a2; 15 mg/kg daily): 2.37 ± 1.43 | Upregulation of Cyp3a2 mRNA (Cyp3a2; 50 mg/kg daily): 4.04 ± 0.98 | change in CYP2C9 mRNA expression (CYP2C9): No change | increase in AUC0‐24h from 50 to 500 mg/kg ([4]; 4-week toxicity study): 5.1 fold | AUC ([4]; beagle, plasma, oral, 5 mg/kg): 17500 ng·h/mL | AUC0‐24 h (day 1) ([4]; females, 5 mg/kg daily oral): 11.6 μg/mL"h | AUC0‐24 h (day 8/28) ([4]; females, 5 mg/kg daily oral): 10.5 μg/mL"h | AUC0‐24 h (day 1) ([4]; females, 50 mg/kg daily oral): 94.8 μg/mL"h | AUC0‐24 h (day 8/28) ([4]; females, 50 mg/kg daily oral): 46.5 μg/mL"h | AUC0‐24 h (day 1) ([4]; females, 500 mg/kg daily oral): 504 μg/mL"h | AUC0‐24 h (day 8/28) ([4]; females, 500 mg/kg daily oral): 84.4 μg/mL"h | AUC0‐24 h (day 1) ([4]; males, 5 mg/kg daily oral): 17.5 μg/mL"h | AUC0‐24 h (day 8/28) ([4]; males, 5 mg/kg daily oral): 14.7 μg/mL"h | AUC0‐24 h (day 1) ([4]; males, 50 mg/kg daily oral): 134 μg/mL"h | AUC0‐24 h (day 8/28) ([4]; males, 50 mg/kg daily oral): 39.1 μg/mL"h | AUC0‐24 h (day 1) ([4]; males, 500 mg/kg daily oral): 692 μg/mL"h | AUC0‐24 h (day 8/28) ([4]; males, 500 mg/kg daily oral): 44.9 μg/mL"h | Upregulation of Cyp2c6 mRNA (Cyp2c6 [5]; female rats, 50 mg/kg daily, relative to vehicle control): 2.78 ± 0.95 | Upregulation of Cyp2c6 mRNA (Cyp2c6 [5]; female rats, 150 mg/kg daily, relative to vehicle control): 4.21 ± 0.51 | Upregulation of Cyp2c6 mRNA (Cyp2c6 [5]; female rats, 450 mg/kg daily, relative to vehicle control): 4.35 ± 1.54 | Upregulation of Cyp2c6 mRNA (Cyp2c6 [5]; female rats, 1500 mg/kg daily, relative to vehicle control): 3.29 ± 0.77 | Upregulation of Cyp2c6 mRNA (Cyp2c6 [5]; male rats, 50 mg/kg daily, relative to vehicle control = 1.00): 6.21 ± 1.02 | Upregulation of Cyp2c6 mRNA (Cyp2c6 [5]; male rats, 150 mg/kg daily, relative to vehicle control): 4.36 ± 1.96 | Upregulation of Cyp2c6 mRNA (Cyp2c6 [5]; male rats, 450 mg/kg daily, relative to vehicle control): 9.53 ± 1.26 | Upregulation of Cyp2c6 mRNA (Cyp2c6 [5]; male rats, 1500 mg/kg daily, relative to vehicle control): 9.20 ± 3.29 | increase in CYP3A4 enzyme activity (CYP3A4 [6]): fivefold | AUC ([7]; female, 3 mg/kg): 18400 ng·h/mL | Cmax ([7]; female, 3 mg/kg): 850 ng/mL | Tmax ([7]; female, 3 mg/kg): 8 h | bioavailability ([7]; female, 3 mg/kg): 62% | AUC ([7]; male, 3 mg/kg): 3240 ng·h/mL | Cmax ([7]; male, 3 mg/kg): 380 ng/mL | Tmax ([7]; male, 3 mg/kg): 6 h | bioavailability ([7]; male, 3 mg/kg): 53% | AUC ([7]; male, 30 mg/kg): 97400 ng·h/mL | Cmax ([7]; male, 30 mg/kg): 7300 ng/mL | Tmax ([7]; male, 30 mg/kg): 16 h | increase in CYP3A4 mRNA vs DMSO control (CYP3A4 [8]): about 11 fold | Induction of Cyp2c12 mRNA (Cyp2c12): No induction | Upregulation of Cyp3a1 mRNA (Cyp3a1; female rats, 50 mg/kg daily, 4-week study, relative to vehicle control): 12.1 ± 4.4 | Upregulation of Cyp3a1 mRNA (Cyp3a1; female rats, 150 mg/kg daily, 4-week study, relative to vehicle control): 38.3 ± 10.7 | Upregulation of Cyp3a1 mRNA (Cyp3a1; female rats, 450 mg/kg daily, 4-week study, relative to vehicle control): 55.3 ± 13.1 | Upregulation of Cyp3a1 mRNA (Cyp3a1; female rats, 1500 mg/kg daily, 4-week study, relative to vehicle control): 106 ± 34 | Upregulation of Cyp3a1 mRNA (Cyp3a1; female rats, 1500 mg/kg, 4 weeks, vs control): 106 fold | Upregulation of Cyp3a1 mRNA (Cyp3a1; male rats, 50 mg/kg daily, 4-week study, relative to vehicle control = 1.00): 2.17 ± 0.37 | Upregulation of Cyp3a1 mRNA (Cyp3a1; male rats, 150 mg/kg daily, 4-week study, relative to vehicle control): 3.51 ± 1.36 | Upregulation of Cyp3a1 mRNA (Cyp3a1; male rats, 450 mg/kg daily, 4-week study, relative to vehicle control): 4.87 ± 0.51 | Upregulation of Cyp3a1 mRNA (Cyp3a1; male rats, 1500 mg/kg daily, 4-week study, relative to vehicle control): 9.96 ± 4.18 | increase of Cyp3a1 mRNA vs control (Cyp3a1; male rats, 1500 mg/kg, 4 weeks): about 10 fold
